Data taken from ChEMBL document CHEMBL1153345, “Novel tricyclic inhibitors of IkappaB kinase” (J Med Chem, 2009).
One block for each molecule: values may come before it.

Tests used:
[1] = Clearance in rat at 2 mg/kg, iv; format: ADME, organism-based; design: dose 2 mg/kg, route intravenous; conditions: in vivo
Summary of the method: (§1)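 Some compounds were dosed as a cassette of five compounds at 2 mg/kg each, after prescreening to exclude potent CYP inhibitors (IC50 < 10 µM).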

[2] = target: T1, Inhibitor of nuclear factor kappa-B kinase subunit alpha (Homo sapiens, UniProt O15111); assay: Inhibition of IKK1-mediated phosphorylation of GST-IkappaBalpha fusion protein afterr 60 mins by fluorescence polarization assay
T1 sequence (O15111 whole entry): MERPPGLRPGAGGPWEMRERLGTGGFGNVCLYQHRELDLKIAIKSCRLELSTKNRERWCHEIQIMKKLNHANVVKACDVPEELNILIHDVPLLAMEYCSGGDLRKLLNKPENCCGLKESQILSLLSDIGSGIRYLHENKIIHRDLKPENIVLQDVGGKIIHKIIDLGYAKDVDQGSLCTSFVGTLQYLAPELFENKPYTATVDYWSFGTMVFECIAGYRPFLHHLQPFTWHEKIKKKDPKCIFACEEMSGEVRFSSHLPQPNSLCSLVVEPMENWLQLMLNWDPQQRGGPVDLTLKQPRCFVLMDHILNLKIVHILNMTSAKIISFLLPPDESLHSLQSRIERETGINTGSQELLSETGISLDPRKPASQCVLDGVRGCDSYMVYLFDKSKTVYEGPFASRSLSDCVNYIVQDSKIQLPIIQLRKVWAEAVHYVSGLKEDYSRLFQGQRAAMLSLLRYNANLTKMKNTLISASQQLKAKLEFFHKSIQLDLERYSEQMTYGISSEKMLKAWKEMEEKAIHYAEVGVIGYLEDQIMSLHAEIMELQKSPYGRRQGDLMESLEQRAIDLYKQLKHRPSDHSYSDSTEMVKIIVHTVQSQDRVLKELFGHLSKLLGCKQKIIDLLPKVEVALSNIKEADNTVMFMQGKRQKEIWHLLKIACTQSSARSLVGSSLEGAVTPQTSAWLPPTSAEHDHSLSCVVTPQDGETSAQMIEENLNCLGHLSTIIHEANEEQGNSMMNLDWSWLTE
Summary of the method: (§2)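 GST-IκBα (50 µg/mL) with 20 µM ATP in 25 mM Tris-HCl pH 7.5, 7.5 mM MgCl2, 1 mM DTT, 5% glycerol, BSA; reaction started by adding IKK enzyme (IKK-2 typically 3 µg/mL final) at room temperature. Stopped after 60 min with 33 mM EDTA. Phospho-IκBα quantified by fluorescence polarization, competing with a fluorescein-labelled phosphopeptide for anti-phospho-IκBα antibody.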

[3] = AUC in rat at 2 mg/kg, iv; format: ADME, organism-based; design: dose 2 mg/kg, route intravenous; conditions: plasma; summary of the method: as §1
[4] = test system: Liver microsomes; assay: Metabolic stability in human liver microsomes assessed as clearance at 3 uM after 1 hr; format: ADME, Microsome
Summary of the method: (§3)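 Liver microsomes (mouse, human or rat) at 1 mg/mL protein with 3 µM compound in 65 mM phosphate buffer pH 7.4 and 1 mM NADPH, 37 °C, 1 h. Samples taken at 0 and 15 min and quenched with acetonitrile. Metabolic rate calculated from parent disappearance between 0 and 15 min.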

[5] = Cmax in rat at 2 mg/kg, iv; format: ADME, organism-based; design: dose 2 mg/kg, route intravenous; conditions: in vivo; summary of the method: as §1
[6] = Volume of distribution at steady state in rat at 2 mg/kg, iv; format: ADME, organism-based; design: dose 2 mg/kg, route intravenous; conditions: in vivo, read-out: Vdss; summary of the method: as §1
[7] = Selectivity ratio of IC50 for IKK1 to IC50 for IKK2
Summary of the method: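 Buffer was 25 mM Tris-HCl pH 7.5 with 7.5 mM MgCl2, 1 mM DTT, 5% glycerol and 470 µg/mL BSA. IKK-2 was typically 3 µg/mL final. Reactions ran 60 min at room temperature, stopped with 33 mM EDTA. Phospho-IκBα was read by fluorescence-polarization competition of a fluorescein phosphopeptide for an anti-phospho antibody. Ratio = IKK1 IC50/IKK2 IC50.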

[8] = Half life in rat at 2 mg/kg, iv; format: ADME, organism-based; design: dose 2 mg/kg, route intravenous; conditions: in vivo; summary of the method: as §1
[9] = Metabolic stability in mouse liver microsomes assessed as clearance at 3 uM after 1 hr; format: ADME, Microsome; summary of the method: as §3
[10] = test system: Liver microsomes; assay: Metabolic stability in rat liver microsomes assessed as clearance at 3 uM after 1 hr; format: ADME, Microsome; summary of the method: as §3
[11] = target: T2, Inhibitor of nuclear factor kappa-B kinase subunit beta (Homo sapiens, UniProt O14920); assay: Inhibition of IKK2-mediated phosphorylation of GST-IkappaBalpha fusion protein afterr 60 mins by fluorescence polarization assay; summary of the method: as §2
T2 sequence (O14920 whole entry): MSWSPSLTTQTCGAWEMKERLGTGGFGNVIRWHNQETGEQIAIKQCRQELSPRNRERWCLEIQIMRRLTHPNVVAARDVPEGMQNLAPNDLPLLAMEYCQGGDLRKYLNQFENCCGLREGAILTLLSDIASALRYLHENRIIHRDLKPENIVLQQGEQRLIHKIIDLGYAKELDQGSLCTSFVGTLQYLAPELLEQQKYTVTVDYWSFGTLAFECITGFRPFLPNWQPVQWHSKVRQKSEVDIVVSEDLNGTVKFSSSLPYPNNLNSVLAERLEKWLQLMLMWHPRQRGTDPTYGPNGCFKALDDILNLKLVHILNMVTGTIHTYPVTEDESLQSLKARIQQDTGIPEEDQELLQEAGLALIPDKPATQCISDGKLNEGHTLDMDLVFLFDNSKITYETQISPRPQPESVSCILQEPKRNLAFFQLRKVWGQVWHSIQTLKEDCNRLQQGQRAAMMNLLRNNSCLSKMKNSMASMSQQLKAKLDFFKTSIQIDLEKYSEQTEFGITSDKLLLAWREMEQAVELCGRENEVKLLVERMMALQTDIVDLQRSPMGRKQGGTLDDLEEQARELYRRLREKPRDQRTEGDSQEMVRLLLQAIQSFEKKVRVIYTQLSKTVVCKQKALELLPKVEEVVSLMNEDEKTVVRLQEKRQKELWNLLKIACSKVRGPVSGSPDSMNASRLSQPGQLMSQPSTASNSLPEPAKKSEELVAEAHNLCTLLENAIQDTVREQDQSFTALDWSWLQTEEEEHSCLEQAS

[12] = Cytotoxicity against human PBMC assessed as cell viability at 10 uM by alamar blue assay; format: cell-based; conditions: read-out: Activity
[13] = target: Tyrosine-protein kinase BTK (Homo sapiens, UniProt Q06187); assay: Inhibition of Btk
Tyrosine-protein kinase BTK, sequence (Q06187 whole entry): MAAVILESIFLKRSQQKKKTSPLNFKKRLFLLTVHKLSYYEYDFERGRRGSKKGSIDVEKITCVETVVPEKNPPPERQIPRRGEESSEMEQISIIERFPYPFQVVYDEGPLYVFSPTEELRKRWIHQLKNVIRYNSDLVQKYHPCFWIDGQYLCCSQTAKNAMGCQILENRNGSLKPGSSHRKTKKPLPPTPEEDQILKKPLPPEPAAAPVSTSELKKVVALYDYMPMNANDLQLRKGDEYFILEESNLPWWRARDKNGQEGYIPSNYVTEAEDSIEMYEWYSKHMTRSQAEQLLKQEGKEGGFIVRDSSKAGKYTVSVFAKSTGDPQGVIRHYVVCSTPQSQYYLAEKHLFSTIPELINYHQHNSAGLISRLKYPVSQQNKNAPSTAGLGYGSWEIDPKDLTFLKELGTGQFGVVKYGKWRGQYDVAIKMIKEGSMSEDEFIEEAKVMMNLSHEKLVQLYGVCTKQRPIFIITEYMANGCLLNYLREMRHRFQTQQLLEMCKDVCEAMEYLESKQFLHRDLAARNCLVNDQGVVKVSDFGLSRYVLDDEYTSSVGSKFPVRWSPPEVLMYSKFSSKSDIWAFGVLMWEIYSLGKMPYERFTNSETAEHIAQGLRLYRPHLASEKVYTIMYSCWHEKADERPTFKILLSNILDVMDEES
Summary of the method: (§4)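 In-house kinase selectivity panel of 30 kinases; enzyme inhibition values reported in µM.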

[14] = target: Serine/threonine-protein kinase PLK1 (Homo sapiens, UniProt P53350); assay: Inhibition of Plk1; summary of the method: as §4
Serine/threonine-protein kinase PLK1, sequence (P53350 whole entry): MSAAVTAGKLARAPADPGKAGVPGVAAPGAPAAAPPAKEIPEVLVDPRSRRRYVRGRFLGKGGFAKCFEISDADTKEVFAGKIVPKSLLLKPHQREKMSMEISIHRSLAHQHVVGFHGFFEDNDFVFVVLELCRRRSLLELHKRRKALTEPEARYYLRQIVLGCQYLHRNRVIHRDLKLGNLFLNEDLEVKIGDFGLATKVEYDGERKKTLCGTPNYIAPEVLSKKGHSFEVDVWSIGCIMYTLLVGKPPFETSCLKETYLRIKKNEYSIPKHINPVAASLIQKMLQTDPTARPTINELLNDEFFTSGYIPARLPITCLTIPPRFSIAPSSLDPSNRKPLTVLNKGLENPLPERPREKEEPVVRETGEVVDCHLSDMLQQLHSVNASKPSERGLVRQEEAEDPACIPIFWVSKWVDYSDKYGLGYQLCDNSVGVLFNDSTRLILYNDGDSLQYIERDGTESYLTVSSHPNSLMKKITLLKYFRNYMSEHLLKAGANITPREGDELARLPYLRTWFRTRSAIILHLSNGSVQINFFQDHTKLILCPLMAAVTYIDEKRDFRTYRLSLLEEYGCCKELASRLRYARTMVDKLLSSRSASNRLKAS

[15] = target: Proto-oncogene tyrosine-protein kinase Src (Homo sapiens, UniProt P12931); assay: Inhibition of Src; summary of the method: as §4
Proto-oncogene tyrosine-protein kinase Src, sequence (P12931 2-536 limits assumed): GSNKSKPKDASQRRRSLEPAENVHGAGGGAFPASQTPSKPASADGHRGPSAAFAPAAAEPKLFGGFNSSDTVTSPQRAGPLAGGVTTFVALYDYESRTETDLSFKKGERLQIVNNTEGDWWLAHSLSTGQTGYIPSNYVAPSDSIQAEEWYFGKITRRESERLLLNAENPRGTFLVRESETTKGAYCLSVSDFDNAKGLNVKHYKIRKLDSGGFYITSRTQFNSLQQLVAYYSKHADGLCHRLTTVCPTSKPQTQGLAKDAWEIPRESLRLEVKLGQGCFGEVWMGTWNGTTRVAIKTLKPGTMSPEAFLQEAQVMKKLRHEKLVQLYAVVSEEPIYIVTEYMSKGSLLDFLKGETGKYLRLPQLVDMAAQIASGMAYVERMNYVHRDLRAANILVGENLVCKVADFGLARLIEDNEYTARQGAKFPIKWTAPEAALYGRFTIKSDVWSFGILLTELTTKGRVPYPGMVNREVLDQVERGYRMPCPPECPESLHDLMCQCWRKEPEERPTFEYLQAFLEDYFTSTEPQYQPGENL

[16] = target: Cyclin-dependent kinase 2 (Homo sapiens, UniProt P24941); assay: Inhibition of Cdk2; summary of the method: as §4
[17] = test system: PBMC; assay: Inhibition of LPS-induced TNFalpha production in human PBMC preincubated for 30 mins before LPS challenge measured afterr 6 hrs by ELISA; format: functional, cell-based
Summary of the method: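 PBMCs from healthy donor blood, isolated over ficoll in RPMI containing EDTA and polymyxin, then resuspended in RPMI/10% FBS at 1 × 10^6 cells/mL. Compound preincubated 30 min, then LPS added (25 ng/mL final). Incubated 6 h at 37 °C, 5% CO2; supernatant TNF-α measured by ELISA.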

[18] = Inhibition of IGFR; summary of the method: as §4
[19] = target: T3, Tyrosine-protein kinase ITK/TSK (Homo sapiens, UniProt Q08881); assay: Inhibition of Itk; summary of the method: as §4
T3 sequence (Q08881 whole entry): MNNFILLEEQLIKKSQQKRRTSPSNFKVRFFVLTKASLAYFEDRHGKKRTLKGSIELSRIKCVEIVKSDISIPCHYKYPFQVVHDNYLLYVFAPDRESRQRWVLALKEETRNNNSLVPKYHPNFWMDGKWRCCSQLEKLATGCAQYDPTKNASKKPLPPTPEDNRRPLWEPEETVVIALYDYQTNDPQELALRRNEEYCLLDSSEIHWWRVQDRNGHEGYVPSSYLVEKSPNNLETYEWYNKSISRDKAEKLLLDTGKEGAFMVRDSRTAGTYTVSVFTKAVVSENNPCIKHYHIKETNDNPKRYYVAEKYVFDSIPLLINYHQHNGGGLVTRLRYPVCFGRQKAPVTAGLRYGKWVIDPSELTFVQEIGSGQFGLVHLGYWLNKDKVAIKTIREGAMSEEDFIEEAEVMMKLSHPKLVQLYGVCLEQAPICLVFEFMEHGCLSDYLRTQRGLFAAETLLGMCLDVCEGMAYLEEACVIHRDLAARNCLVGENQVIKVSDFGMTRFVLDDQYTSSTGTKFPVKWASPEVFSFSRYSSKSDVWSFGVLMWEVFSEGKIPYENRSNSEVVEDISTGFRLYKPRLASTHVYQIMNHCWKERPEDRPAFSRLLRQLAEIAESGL

[20] = target: T4, Inhibitor of nuclear factor kappa-B kinase subunit epsilon (Homo sapiens, UniProt Q14164); assay: Inhibition of IKKepsilon; summary of the method: as §4
T4 sequence (Q14164 whole entry): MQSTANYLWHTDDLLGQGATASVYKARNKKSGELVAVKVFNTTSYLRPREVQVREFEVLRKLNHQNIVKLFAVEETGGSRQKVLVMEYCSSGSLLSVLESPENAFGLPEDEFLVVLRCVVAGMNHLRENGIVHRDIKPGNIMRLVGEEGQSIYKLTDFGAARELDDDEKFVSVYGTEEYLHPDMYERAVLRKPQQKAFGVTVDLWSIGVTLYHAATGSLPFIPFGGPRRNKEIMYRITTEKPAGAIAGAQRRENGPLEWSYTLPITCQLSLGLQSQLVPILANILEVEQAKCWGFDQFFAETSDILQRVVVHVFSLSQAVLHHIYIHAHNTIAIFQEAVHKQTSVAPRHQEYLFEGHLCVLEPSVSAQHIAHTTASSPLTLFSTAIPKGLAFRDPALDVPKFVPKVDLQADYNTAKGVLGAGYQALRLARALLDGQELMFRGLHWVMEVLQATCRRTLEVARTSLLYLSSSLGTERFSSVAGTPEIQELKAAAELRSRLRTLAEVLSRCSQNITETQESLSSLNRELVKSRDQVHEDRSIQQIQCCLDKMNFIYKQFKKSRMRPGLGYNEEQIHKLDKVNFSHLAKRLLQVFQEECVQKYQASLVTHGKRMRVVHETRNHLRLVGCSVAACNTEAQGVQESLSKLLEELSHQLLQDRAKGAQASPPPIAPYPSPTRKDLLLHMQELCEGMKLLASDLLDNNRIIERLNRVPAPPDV

IC50 [13]: 14 µM
IC50 [2]: 4.3 µM
IC50 [14]: 12 µM
IC50 [15]: < 50 µM
IC50 [16]: 23 µM
CL [4]: 0.13 nmol/mg/min
IC50 [18]: < 50 µM
IC50 [19]: 19 µM
CL [9]: 0.12 nmol/mg/min
CL [10]: 0.08 nmol/mg/min
IC50 [11]: 0.52 µM
IC50 [20]: 14 µM
SMILES: CNc1nc2c(nc(-c3ccccc3)n2C)c2c1ncn2C
IC50 [17]: 0.44 µM

IC50 [13]: 23 µM
IC50 [2]: 0.27 µM
IC50 [14]: < 50 µM
IC50 [15]: < 50 µM
IC50 [16]: 16 µM
CL [4]: 0.09 nmol/mg/min
IC50 [18]: < 50 µM
IC50 [19]: 17 µM
CL [9]: 0.23 nmol/mg/min
CL [10]: 0.14 nmol/mg/min
IC50 [11]: 0.011 µM
IC50 [20]: 17 µM
SMILES: CNc1nc2oc(-c3ccccc3)nc2c2c1ncn2C

clearance [1]: 16 mL/min/kg
IC50 [2]: 5 µM
AUC [3]: 2.7 µM·h
CL [4]: 0.003 nmol/mg/min
Cmax [5]: 4700 nM
Vd [6]: 0.5 L/kg
half-life [8]: 24 min
CL [9]: 0.065 nmol/mg/min
CL [10]: 0 nmol/mg/min
IC50 [11]: 0.033 µM
SMILES: CC(=O)NCCNc1nc2sc(-c3ccc(F)cc3)nc2c2c1ncn2C
viability at 10 µM [12]: 80%

IC50 [13]: 17 µM
IC50 [2]: 1.9 µM
IC50 [14]: < 50 µM
IC50 [15]: < 50 µM
IC50 [16]: 31 µM
IC50 [18]: < 50 µM
IC50 [19]: 9.1 µM
IC50 [11]: 0.022 µM
IC50 [20]: 12 µM
SMILES: CNc1nc2sc(-c3cccc(CNC(C)=O)c3)nc2c2c1ncn2C
IC50 [17]: 0.35 µM

Second part, the molecule before the results:

SMILES: CNc1nc2sc(-c3ccccc3)nc2c2c1ncn2C
clearance [1]: 42 mL/min/kg
IC50 [2]: 3.5 µM
AUC [3]: 2.8 µM·h
CL [4]: 0.09 nmol/mg/min
Cmax [5]: 3000 nM
Vd [6]: 2.8 L/kg
Ratio IC50 [7]: 580
half-life [8]: 72 min
CL [9]: 0.25 nmol/mg/min
CL [10]: 0.12 nmol/mg/min
IC50 [11]: 0.006 µM

SMILES: CNc1nc2sc(-c3ccc(F)cc3)nc2c2c1ncn2C
clearance [1]: 67 mL/min/kg
IC50 [2]: 3.1 µM
AUC [3]: 1.6 µM·h
CL [4]: 0.13 nmol/mg/min
Cmax [5]: 1600 nM
Vd [6]: 3.2 L/kg
half-life [8]: 36 min
viability at 10 µM [12]: 74%
CL [9]: 0.21 nmol/mg/min
CL [10]: 0.095 nmol/mg/min
IC50 [11]: 0.026 µM
